The source of these data is ChEMBL document CHEMBL1121883, “1-(Naphthylalkyl)-1H-imidazole derivatives, a new class of anticonvulsant agents” (J Med Chem, 1981).

Data set [1] can be described thus: (§1) Lethal dose was measured in mice after ip administration. In kind it is toxicity, organism-based. To be noted: mouse, in vivo. Put shortly:
(§2)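 Male Simonsen ICR-derived mice (16-24 g), groups of three, given compound ip in increasing doses within a behavioral screen. Deaths counted on day 5, and LD50 estimated from 5-day survival. Quantal data analysed by the Litchfield-Wilcoxon method.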

For data set [2], the system named is Mus musculus. Put plainly: Dose of compound causing a neurological deficit in 50% of mice after ip administration. It counts as functional. Put shortly:
(§3)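 Traction test in male Hilltop ICR-derived mice (19-30 g, groups of 8-10) just before electroshock, 15 min after ip or 30 min after oral dosing. Mice placed on a 16-gauge, 65-cm copper wire 40 cm above the table; deficit scored as failure to stay on for 10 s. ND50 with 95% limits by Litchfield-Wilcoxon.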

Data set [3] has as its system Mus musculus. Description: Compound was evaluated for anticonvulsant activity by maximal electroshock assay(MES) in mice after ip administration. In kind it is functional. An outline of the steps:
(§4)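 Male Hilltop ICR-derived mice (19-30 g), groups of 8-10, dosed ip with compound or aqueous vehicle. After 15 min pretreatment, a transcorneal 60-Hz, 50 mA shock was given for 0.2 s. Just before the shock, each mouse was tested on a horizontal wire (10 s). Quantal data were analysed by Litchfield-Wilcoxon to give ED50 with 95% confidence limits.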

Data set [4] deals with Mus musculus. Put plainly: Dose causing a neurological deficit in 50% of mice after ip administration. In kind it is functional. An outline of the steps:
as §3

For data set [5], the system named is Mus musculus. Put plainly: Protective index is defined as ND50 (i.p.) divided by MES ED50(i.p.). It counts as functional. Put shortly: (§5)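 Ratio of ND50 from the wire traction test to MES ED50, both measured by the same route (ip or oral) in the same animals. Quantal dose-response data for each were evaluated by Litchfield-Wilcoxon.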
The subject of data set [6] is Mus musculus. Put plainly: Anticonvulsant activity in mouse maximal electroshock assay following i.p. administration. It counts as functional. To be noted: ip. Put shortly:
as §4

Data set [7] relates to Mus musculus. Put plainly: compound was evaluated for anticonvulsant activity by maximal electroshock assay(MES) in mice after po administration. It counts as functional. An outline of the steps: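 Male Hilltop ICR-derived mice, 19-30 g, groups of 8-10, dosed orally with compound or aqueous vehicle. Transcorneal electroshock (50 mA, 60 Hz, 0.2 s) delivered 30 min after dosing, immediately after a wire-hang neurological test. ED50 with 95% confidence limits estimated from quantal data by Litchfield-Wilcoxon.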

The subject of data set [8] is Mus musculus. Put plainly: Protective index defined as ND50 (p.o.) divided by MES ED50(op). In kind it is functional. Put shortly:
as §5

The subject of data set [9] is Mus musculus. Description: Dose causing a neurological deficit in 50% of mice following p.o. administration. In kind it is functional. An outline of the steps:
as §3

The test system of data set [10] is Rattus norvegicus. Put plainly: Compound was evaluated for anticonvulsant activity by maximal electroshock assay(MES) in rat after ip administration. In kind it is functional.
The test system of data set [11] is Rattus norvegicus. Description: Dose of compound causing a neurological deficit in 50% of rat after ip administration. It counts as functional. An outline of the steps: (§6)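 Rats (Simonsen Sprague-Dawley-derived, 80-110 g, groups of 8-10) placed on a suspended 16-gauge, 65-cm copper wire just before electroshock. Deficit scored as inability to remain for 8 s. Pretreatment was 15 min ip or 30 min oral. Quantal data analysed by Litchfield-Wilcoxon to give ND50 with 95% limits.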

Data set [12] has as its system Rattus norvegicus. Put plainly: Compound was evaluated for anticonvulsant activity by maximal electroshock assay(MES) in rat after po administration; 7.3-20. In kind it is functional. Put shortly: (§7)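 Male Simonsen Sprague-Dawley-derived rats, 80-110 g, groups of 8-10, dosed with compound or aqueous vehicle; pretreatment 15 min after ip or 30 min after oral dosing. Transcorneal electroshock, 150 mA, 60 Hz, 0.2 s, given after the wire test. ED50 with 95% confidence limits from quantal data by Litchfield-Wilcoxon.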

For data set [13], the system named is Rattus norvegicus. Description: Dose of compound causing a neurological deficit in 50% of rat after ip administration; 31-78. In kind it is functional. Put shortly: as §6
For data set [14], the system named is Mus musculus. Description: Dose of compound causing a neurological deficit in 50% of mice after ip administration; 35-49. In kind it is functional. Put shortly:
as §3

The subject of data set [15] is Mus musculus. Description: Compound was evaluated for anticonvulsant activity by maximal electroshock assay(MES) in mice after po administration; 23-40. It counts as functional. An outline of the steps:
(§8)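 Male Hilltop ICR-derived mice (19-30 g), groups of 8-10, given compound or aqueous vehicle orally. The transcorneal 60-Hz shock (50 mA, 0.2 s) followed a 30 min pretreatment and a wire-hang neurological check (10 s). ED50 and 95% confidence limits were obtained from quantal data by the Litchfield-Wilcoxon method.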

The test system of data set [16] is Mus musculus. Description: Compound was evaluated for anticonvulsant activity by maximal electroshock assay(MES) in mice after ip administration; 8-13. In kind it is functional. Put shortly: as §4
Data set [17] concerns Mus musculus. Put plainly: Dose of compound causing a neurological deficit in 50% of mice after po administration; 79-196. It counts as functional. Put shortly: as §3
The test system of data set [18] is Rattus norvegicus. Description: Dose of compound causing a neurological deficit in 50% of rat after po administration. In kind it is functional. An outline of the steps:
as §6

The subject of data set [19] is Rattus norvegicus. Description: Compound was evaluated for anticonvulsant activity by maximal electroshock assay(MES) in rat after ip administration; […]. In kind it is functional.
Data set [20] concerns Mus musculus. Put plainly: Dose of compound causing a neurological deficit in 50% of mice after ip administration; 21-52. It counts as functional. Put shortly:
as §3

For data set [21], the system named is Rattus norvegicus. Description: Dose of compound causing a neurological deficit in 50% of rat after ip administration; 29-57. In kind it is functional. An outline of the steps:
as §6

For data set [22], the system named is Mus musculus. Put plainly: Dose of compound causing a neurological deficit in 50% of mice after po administration; 82-1100. In kind it is functional. An outline of the steps:
as §3

Data set [23] concerns Rattus norvegicus. Put plainly: Compound was evaluated for anticonvulsant activity by maximal electroshock assay(MES) in rat after po administration; 4.5-19. In kind it is functional. Put shortly:
as §7

Data set [24] concerns Mus musculus. Description: Compound was evaluated for anticonvulsant activity by maximal electroshock assay(MES) in mice after po administration; 13-23. In kind it is functional. Put shortly:
as §8

The test system of data set [25] is Rattus norvegicus. Put plainly: Compound was evaluated for anticonvulsant activity by maximal electroshock assay(MES) in rat after ip administration; 1.5-6.7. It counts as functional.
For data set [26], the system named is Mus musculus. The data set is described as §1. In kind it is functional. Put shortly: as §2

A value given as a limit tells only on which side of the number the result lay.

As to `O=C(Cn1ccnc1)c1cccc2ccccc12`, the LD50 in [1] is more than 100 mg/kg.
`CS(=O)(=O)C(Cn1ccnc1)c1ccc2ccccc2c1.Cl` (stereo not given) yielded an ND50 with Mus musculus [2] of more than 40 mg/kg. In the data set with Mus musculus [3], this compound came in with an ED50 of more than 40 mg/kg.
In the data set on Mus musculus [4], `CSC(Cn1ccnc1)c1ccc2ccccc2c1.Cl` (stereo not given) gave an ND50 of 76 mg/kg. Moreover, the PI in the data set with Mus musculus [5] is listed as 2.1. For the same compound, in the data set on Mus musculus [6], the ED50 was 37 mg/kg.
Consider `Cl.c1ccc2cc(C3(Cn4ccnc4)SCCS3)ccc2c1`, for which, in the data set on Mus musculus [7], the ED50 is 70 mg/kg. The PI worked out at 1.8 in the data set with Mus musculus [8] and 2.4 in the data set on Mus musculus [5]. For the same compound, the ND50 turned out to be 64 mg/kg with Mus musculus [4] and 125 mg/kg in the data set with Mus musculus [9]. The LD50 in data set [1] is more than 30 mg/kg.
Regarding `Cl.c1ccc2cc(Cn3ccnc3)ccc2c1`, the ED50 amounted to 6.2 mg/kg in the data set with Rattus norvegicus [10] and 25 mg/kg with Mus musculus [6]. Also, the ND50 in the data set on Rattus norvegicus [11] and in the data set with Mus musculus [4] was 32 mg/kg each time.
As for `Cl.c1ccc2c(C3(Cn4ccnc4)SCCS3)cccc2c1`, in the data set with Mus musculus [4], the ND50 was determined as 57 mg/kg. Moreover, in the data set on Mus musculus [5], the PI came out at 2.2. Besides, in the data set with Mus musculus [6], the ED50 was found to be 26 mg/kg.
The compound `Cl.c1ccc2cc(C3(Cn4ccnc4)SCCCS3)ccc2c1` gave a PI in the data set with Mus musculus [5] of 1.4. The median lethal dose (LD50) in [1] was more than 100 mg/kg. In addition, the ED50 in the data set with Mus musculus [6] is 65 mg/kg.
`Cl.c1ccc(CSC(Cn2ccnc2)(SCc2ccccc2)c2ccc3ccccc3c2)cc1` had an ND50 in the data set with Mus musculus [4] of more than 100 mg/kg. The ED50 in the data set with Mus musculus [6] is more than 100 mg/kg.
`Cl.c1ccc(SC(Cn2ccnc2)(Sc2ccccc2)c2ccc3ccccc3c2)cc1`: the ND50 in the data set on Mus musculus [4] was more than 60 mg/kg. The median effective dose (ED50) in the data set with Mus musculus [6] is more than 60 mg/kg.
Compound `CC(C)SC(Cn1ccnc1)(SC(C)C)c1ccc2ccccc2c1.Cl` yielded an ND50 with Mus musculus [4] of more than 100 mg/kg. In the data set on Mus musculus [5], this compound yielded a PI of more than 1.2. Moreover, in the data set on Mus musculus [6], the ED50 worked out at 86 mg/kg.
In the data set on Mus musculus [4], `CCCSC(Cn1ccnc1)(SCCC)c1ccc2ccccc2c1.Cl` came in with an ND50 of more than 100 mg/kg. The same compound gave an LD50 in [1] of more than 100 mg/kg. This compound also returned an ED50 in the data set with Mus musculus [6] of more than 100 mg/kg.
As to `COC(Cn1ccnc1)c1ccc2ccccc2c1.Cl` (stereo not given), the ED50 came to 13 mg/kg in the data set on Rattus norvegicus [12], 28 mg/kg with Mus musculus [15], 10 mg/kg with Mus musculus [16] and 3.8 mg/kg in the data set with Rattus norvegicus [19]. Also, the PI in the data set on Mus musculus [8] is 3.9; with Mus musculus [5] it was 4.2. Also, the ND50 was 46 mg/kg in the data set with Rattus norvegicus [13], 42 mg/kg in the data set with Mus musculus [14], 110 mg/kg in the data set on Mus musculus [17] and more than 100 mg/kg in the data set with Rattus norvegicus [18].
Consider `Cl.c1ccc2cc(C3(Cn4ccnc4)OCCO3)ccc2c1`, for which the ND50 with Mus musculus [20] is 31 mg/kg; in the data set with Rattus norvegicus [21], 41 mg/kg; in the data set on Mus musculus [22], 173 mg/kg; in the data set with Rattus norvegicus [18], more than 300 mg/kg. Besides, the ED50 worked out at 10 mg/kg in the data set on Rattus norvegicus [23], 18 mg/kg in the data set on Mus musculus [24] and 4.5 mg/kg with Rattus norvegicus [25]. Further, in the data set with Mus musculus [26], the LD50 is more than 100 mg/kg.
